Data set [1] has as its target C6-2B mitochondria (rat glioma). The conditions noted are these: C6-2B mitochondria (rat glioma) with [3H]PK11195; ref [28]; cited from earlier work.
Another data set can be described thus: Plasma protein binding. It counts as in vitro ADME.
For data set [2], the target named is T1, TSPO (Rattus norvegicus, UniProt P16257). As to the kind of experiment: Radioligand displacement of [3H]PK11195 in C6 glioma cell lysate. It counts as binding. The conditions noted are these: for TSPO binding affinity, fold greater than 1 (DPA-714): relative to 1 (DPA-714); for TSPO binding affinity, fold greater than 2 (VUIIS1008): relative to 2.
For data set [3], the target named is T1, TSPO. Conditions: ref [18], [19], cited from earlier work.
Data set [4] concerns the target mitochondrial TSPO (mTSPO) (Mus musculus, UniProt P50637). Kind of data set: 2D 1H-15N HSQC NMR titration of TSPO with ligands. The class given is binding. Conditions: 5.0 mM ligand, 0.2 mM TSPO in DPC. In short, it runs like this: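 15N-labeled mitochondrial TSPO was expressed in E. coli BL21(DE3) in M9 minimal medium, then solubilized and purified in DPC detergent. 2D 1H-15N HSQC spectra were recorded with and without ligand (5.0 mM) on an 800-MHz spectrometer at 42 °C. Samples held 0.2 mM TSPO in ~2 % (w/v) DPC, 25 mM MES pH 6.0 and 100 mM NaCl.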

For data set [5], the target named is T1, TSPO. Conditions: n = 5, prior study, ref [18], [19], cited from earlier work.

The values that follow come from paper PMC5634614 (Molecular imaging and biology : MIB : the official …, 2017).

What is called Kd is the constant that tells how readily two partners part at equilibrium. As a reminder, the IC50 is the concentration needed to halve the response being measured. As a reminder, the Ki is the equilibrium dissociation constant of an inhibitor or competing ligand from its target.

Read-outs that look alike come from different tables or passages of the source.

Turning to `CCC(C)N(C)C(=O)c1cc2ccccc2c(-c2ccccc2Cl)n1` (stereo not shown) [[^3H]PK11195], the Kd in data set [1] is 5.73 ± 2.38 nM.
As for `CCc1cc(C)nc2c(CC(=O)N(CC)CC)c(-c3ccc(OCCF)cc3)nn12` [3A, N,N-diethyl-2-(7-ethyl-2-(4-(2-fluoroethoxy)-phenyl)-5-methylpyrazolo[1,5-a]pyrimidin-3-yl)acetamide], the “unbound fraction compared with DPA-714” value in “Plasma protein binding” was “lower unbound fraction than DPA-714”. Besides, at TSPO [2], the IC50 was found to be 0.0144 nM; the affinity corresponds to a Ki of 0.00704 nM; the “TSPO binding affinity, fold greater than 1 (DPA-714)” value is listed as 500 fold; the “TSPO binding affinity, fold greater than 2 (VUIIS1008)” value worked out at 20 fold. In addition, the “TSPO binding affinity, fold greater than 1 (DPA-714)” value on TSPO [2] (listed as VUIIS1009A) is “approximately 500 fold”.
Regarding `CCc1cc(CC)n2nc(-c3ccc(OCCF)cc3)c(CC(=O)N(CC)CC)c2n1` [VUIIS1008], the IC50 on TSPO [3] (previously reported) is 0.3 nM.
Turning to `CCc1cc(C)n2nc(-c3ccc(OCCF)cc3)c(CC(=O)N(CC)CC)c2n1` [3B, N,N-diethyl-2-(5-ethyl-2-(4-(2-fluoroethoxy)phenyl)-7-methylpyrazolo[1,5-a]pyrimidin-3-yl)acetamide], in the data set “Plasma protein binding”, the “unbound fraction compared with DPA-714” value is “lower unbound fraction than DPA-714” and the “unbound fraction, difference compared with 3A” value came to 0.54%. Moreover, in data set [4], the “saturation of ligand-bound state of TSPO (HSQC)” value is “completely saturated the ligand-bound state”. Also, at TSPO [2], the IC50 turned out to be 0.0194 nM; the Ki was 0.00947 nM; the “TSPO binding affinity, fold greater than 1 (DPA-714)” value worked out at 500 fold; the “TSPO binding affinity, fold greater than 2 (VUIIS1008)” value is listed as 20 fold. Moreover, the “TSPO binding affinity, fold greater than 1 (DPA-714)” value on TSPO [2] (listed as VUIIS1009B) is listed as “approximately 500 fold”.
Consider `CCc1cc(CC)n2nc(-c3ccc(OCC[18F])cc3)c(CC(=O)N(CC)CC)c2n1` [[^18F]VUIIS1008, 2-(5,7-diethyl-2-(4-(2-[(18)F]fluoroethoxy)phenyl)pyrazolo[1,5-a]pyrimidin-3-yl)-N,N-diethylacetamide], for which, on TSPO [5] (brain), the “VT (total distribution volume from kinetic parameters)” value was 4.210 ± 1.612, the k1 is reported as 0.881 ±0.392, the k1/k2 is 0.855 ± 0.325 and the k2 is 2.078 ± 1.666. For the same compound, on TSPO [5] (brain), the k3 was 0.172 ± 0.070; the “k3/k4 (binding potential, BPND)” value is 4.435 ± 1.387; the k4 is on record as 0.037 ± 0.004. At TSPO [5] (tumor), the “VT (total distribution volume from kinetic parameters)” value is 25.224 ± 10.035, the k1 was 0.709 ± 0.306, the k1/k2 is 1.902 ± 0.816 and the k2 was 0.442 ± 0.101. In addition, on TSPO [5] (tumor), the k3 was 0.113 ±0.013; the “k3/k4 (binding potential, BPND)” value is reported as 12.634 ± 1.406; the k4 is recorded as 0.009 ± 0.002. Further, the “enhancement in TSPO affinity compared to 1” value at TSPO [3] (prior studies) was 36 fold.
